Bioassay records deposited in PubChem by several laboratories.
A selection: hits, their analogues and other compounds. The true share with any hit is near 2.4%.
Runt-CBFb FRET – inhibitors of RUNX1 Runt–CBFb binding, primary screen, biochemical, FRET, Cerulean-Runt, Venus-CBFb, uHTS; Runt-related transcription factor 1 (Homo sapiens) + Core-binding factor subunit beta …; Cerulean-Runt/Venus-CBFb FRET ratio 530/480, 1 h; inhibition, % at 20 µM; 0.46% of 220,000 active; AID 1496, 2009;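 active = inhibition over about 50% at 20 µM in the single-dose screen, limit read from the data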
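Reagent – Venus-CBFb binding partner, 100 nM · Assay system – Cerulean-tagged RUNX1 Runt domain (FRET donor) fusion protein · Input – 100 nM per protein · Incubation – two 1 h room-temperature incubations shielded from light · Measured by – FRET fluorescence · Medium – Tris buffer pH 7.5 with salts and BSA · Benchmarks – unlabeled CBFb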
LANA-H2A inh – blockers of LANA interaction with H2A/H2B – biochemical, FP readout, HTS, primary screen; cell-free LANA-H2A/H2B peptide, fluorescence polarization; 0.6% of 320,000 active; inhibition, % (no concentration beside the values); Protein LANA1 (Human herpesvirus 8 type P (isolate GK18)), Q9QR71; in the data active = inhibition mostly above about 10%, no sharp cut-off; inactive = mostly below about 6.7%
EBV gp42 block – Epstein-Barr virus gp42 inhibitors, primary screen, biochemical, uHTS, fluorescence polarization. inhibition, % (tested at 21.74 µM). 0.42% of 220,000 active. Glycoprotein 42 (Epstein-Barr virus (strain AG876)), Q1HVG2. Fluorescence polarization binding assay, mP read-out; in the data active = inhibition above about 50%
Runt-SMMHC FRET – inhibitors of RUNX1 Runt–CBFb-SMMHC binding, primary screen, biochemical, FRET, Cerulean-Runt, Venus-CBFb-SMMHC, uHTS. Cerulean-Runt/Venus-CBFb-SMMHC FRET ratio 530/480, 1 h. 0.74% of 220,000 active. inhibition, % at 20 µM. Runt-related transcription factor 1 (Homo sapiens) + Core-binding factor subunit beta …;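 active = mean inhibition across duplicate retests at 20 µM reaching about 50%, limit read from the data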;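 note: inhibitors lower the FRET ratio by blocking Runt binding to CBFb-SMMHC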
MEX-5 binding – MEX-5 zinc finger RNA-binding disruptors – biochemical, C. elegans, fluorescence polarization, MLPCN library, primary screen | Zinc finger protein mex-5 (Caenorhabditis elegans), Q9XUB2 | AID 1832, 2009 | 0.38% of 300,000 active | MEX-5/FITC-TCR2 RNA binding; stronger effect = lower value | activity score (negative = inhibition of binding), % at 10 µM;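 active = inhibition past about -25% in most replicates, and total fluorescence under double the plate's negative control median, limit read from the data; inconclusive = replicates evenly split on the limit, or fluorescence at least double controls; inactive = too little inhibition in most replicates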
RanGTP-Impb inh – inhibitors of RanGTP-importin-beta interaction, primary screen, biochemical, FRET, CFP-Ran, YFP-importin-beta, homogeneous; AID 2216, 2009; 1.1% of 300,000 active; Ran GTPase (GTP-bound) - importin-beta complex; cell-free CFP-Ran/YFP-importin-beta FRET ratio; inhibition, % (test concentration not listed);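 active = more than half of the replicate wells show a fall in the fluorescence ratio signal beyond about 16%, limit read from the data, passing the limit was not always enough; inconclusive = exactly half of the replicate wells pass the set limit; inactive = fewer than half of replicates pass the limit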
Hits are given with their value; 0 = inactive; ? = inconclusive; - = not tested or not shown; + = active, no number.

SMILES	Runt-CBFb FRET	LANA-H2A inh	EBV gp42 block	Runt-SMMHC FRET	MEX-5 binding	RanGTP-Impb inh
CCC(C)(C)n1nnnc1C(c1cc2cc3c(cc2[nH]c1=O)OCO3)N1CCN(C)CC1 (stereo not drawn)	0	0	0	65.8	0	0
Cc1cc2c(OCC(O)CN3CCCC3)cccc2[nH]1 (stereo not drawn)	0	0	0	0	0	0
Cc1ccc2c(c1)-n1c(nc3ccccc3c1=O)C(Cc1ccccc1)NC2=O (stereo not drawn)	-	0	-	-	-	-
O=C1OC(CC(=O)N(Cc2nnc(-c3ccccc3Cl)o2)C2CC2)c2ccccc21 (stereo not drawn)	-	20.3	-	-	-	-
O=C(O)C[C@H](O)C[C@H](O)/C=C/c1c(C2CC2)nc2ccccc2c1-c1ccc(F)cc1	-	-	-	-	0	0
O=C(/C=C/Nc1ccccc1)c1ccccc1	0	0	0	0	0	0
COC(=O)c1c(NC(=O)C2CC2)sc2c1CCN(C(C)=O)C2	0	0	0	0	0	0
N=c1c(C(=O)NCc2ccc(F)cc2)cc2c(=O)n3ccccc3nc2n1CC1CCCO1 (stereo not drawn)	0	0	0	60.4	0	198.5
COc1ccc(N2C3=C(C(=O)CC(C)(C)C3)C(c3ccccc3OC)C3=C2CC(C)(C)CC3=O)cc1	0	0	0	81	0	149
COc1ccc(CCNC(=O)C(=O)NCC2CCCN2S(=O)(=O)c2ccccc2)cc1OC (stereo not drawn)	-	0	-	-	0	0
O=c1cc(N2CCCCCC2)[nH]c(=O)n1-c1ccc(Cl)cc1	0	0	0	0	0	129
COc1ccc(N)c2c1C(=O)c1ccccc1C2=O	0	-	0	0	0	0
C=CCN1C(=O)/C(=C\C=C2\N(C)c3ccccc3C2(C)C)SC1=S	0	0	90.1	0	0	-
Cn1c2ccccc2c(=O)c2ccc(C#CC3(O)CCCCC3)cc21	-	0	-	-	0	165
CC(=O)c1cccc(OC(=O)c2cc(S(=O)(=O)N3CCOCC3)ccc2N2CCCC2)c1	-	0	-	-	-	-
COc1ccc(OC)c(N(CC(=O)NCc2ccccc2)S(=O)(=O)c2ccc(OC)c(OC)c2)c1	-	41	-	-	0	0
CCn1nc(NC(=O)C2CCCO2)c2cc3cccc(C)c3nc21 (stereo not drawn)	0	0	0	81.0	0	57.7
O=C(Nc1ccc(Cl)cc1)NC1CCCC1Cc1ccco1 (stereo not drawn)	0	16.9	0	0	0	0
Cc1ccc(NNc2c(C)nc3ccccc3nc2=O)cc1	0	0	0	0	0	0
CCS(=O)(=O)N1Cc2ccccc2CC1C(=O)Nc1ccc(F)cc1 (stereo not drawn)	0	0	0	80.2	0	0
CCOc1ccc(NC(=O)CN(C)S(=O)(=O)c2ccc(-c3ccc(=O)[nH]n3)s2)cc1	-	0	-	-	0	0
COC(=O)CCC(=O)Nc1nccs1	0	0	0	0	0	0
COc1ccc(Cc2nnc(NC(=O)C3CC(=O)N(c4ccccc4C)C3)s2)cc1OC (stereo not drawn)	-	0	-	-	0	0
Cc1[nH]c(=O)[nH]c(=O)c1S(=O)(=O)N1CCN(c2ccccc2F)CC1	0	0	61	0	0	0
COc1cc(C2CC(=O)c3cnc(NC(=O)c4ccco4)nc3C2)cc(OC)c1OC (stereo not drawn)	-	0	-	-	0	0
SMILES	Runt-CBFb FRET	LANA-H2A inh	EBV gp42 block	Runt-SMMHC FRET	MEX-5 binding	RanGTP-Impb inh
O=C(CSc1nnc(SCc2ccccc2)s1)N/N=C/C=C\c1ccco1	0	0	53	0	0	0
O=C(Nc1ccccc1)C1=C(O)CC(c2ccc(Cl)cc2)N2CCN=C12 (stereo not drawn)	0	0	0	0	0	0
CCN(CC)c1ccc(/C=C/c2nc3ccccc3s2)cc1	0	0	0	0	-31.8	0
O=C1NN(c2cccc(Br)c2)C(=O)/C1=C/c1ccc(-c2cc([N+](=O)[O-])ccc2O)o1	0	0	100.8	0	0	0
COc1ccc(/C(N)=N/OC(=O)N2CCOCC2)cc1	0	14.3	0	0	0	0
Cc1ccc(-c2nc(CS(=O)CC(=O)NCCCN3CCN(Cc4ccccc4)CC3)c(C)o2)cc1 (stereo not drawn)	-	0	-	-	0	0
CCCCOC(=O)COc1ccc(Cl)cc1Cl	-	14	-	-	-	-
COCCNC(=O)c1cc2c(=O)n3cccc(C)c3nc2n1C	0	0	-	0	0	0
CCOC(=O)/C=C(\C)Sc1cc(O)c2ccccc2c1O	0	-	0	61	-	-
C=CCOC(=O)C1=C[C@@H](c2csc3ccccc23)C[C@@H](OCCCCO)O1	-	0	-	-	0	0
CCc1ccc(NC(=O)[C@@H](NC(=O)[C@@H]2Cc3ccccc3CN2)C(C)CC)cc1 (stereo partly drawn)	-	0	-	-	0	0
CC1CCCCN1CCCNc1ccc(C(CC(N)=O)NC(=O)Cc2cccc3ccccc23)cc1[N+](=O)[O-] (stereo not drawn)	-	0	-	-	0	29.9
CCCCc1c(C)c(C#N)c2nc3ccccc3n2c1NCCN(C)C	-	-	-	-	0	0
COc1ccc(N2C(=O)C(Cl)=C(Nc3ccccc3OC)C2=O)cc1	0	0	0	0	0	0
Cn1c(/C=C/c2ccc(Cl)cc2)nc2ccccc2c1=O	-	0	-	-	0	20
O=c1oc2c3c4c(cc2c2c1CCC2)OCCN4CCC3	83	0	0	53	-	-
N#Cc1c(NC(=S)NC(=O)c2ccccc2)sc2c1CCCC2	0	0	0	0	0	0
c1ccc2c(c1)ncn2CCn1cnc2ccccc21	0	0	0	0	0	0
COc1ccccc1C(C)NC(=O)CCNC(=O)c1ccc(Cl)cc1 (stereo not drawn)	-	0	-	-	-	-
O=C(NC(=S)Nc1ccc2c(c1)C(=O)c1ccccc1C2=O)c1ccc(F)cc1	0	0	0	0	0	0
CCN1CCc2c(sc(N)c2C(N)=O)C1	90.2	0	0	0	0	101.2
c1ccc2c(Nc3nncs3)c3ccccc3nc2c1	0	0	0	0	0	59.4
COCCN(CCOC)C(=O)c1c[nH]c2ccc(S(=O)(=O)N(C)c3ccc(F)cc3)cc2c1=O	0	80.5	0	0	0	0
Cc1ccc2nc3c(cc2c1)c(NC(=O)C1CCCO1)nn3CC(C)C (stereo not drawn)	0	0	0	58.7	0	70.6
CCn1cc(C(=O)N[C@@H](CCSC)C(=O)NCCCN2CCOCC2)c(=O)c2cc3c(cc21)OCO3	-	0	-	-	0	0
Cc1cc(C)cc(S(=O)(=O)c2cnc3ccccc3n2)c1	0	14	0	0	0	0
COc1ccc2nc(NC(=O)CCN3C(=S)NC(C)(C)CC3C)sc2c1 (stereo not drawn)	0	0	0	0	0	0
COc1cccc(-c2nc(CS(=O)(=O)CC(=O)N3CCCCC3)c(C)o2)c1	-	0	-	-	0	0
